p47phox inh – blocks human p47phox regulatory protein of NADPH oxidases. P14598. p47phox/p22phox peptide binding, fluorescence polarization, 2 h. inhibition, % at 24.7 µM. 220,000 tested, 0.53% active. AID 1274;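 also: 0% = p47phox with labelled peptide and 100% = labelled peptide alone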
Wee1 stabilizer – blocks degradation of human Wee1 kinase | HeLa Luc-Wee1K328M stability, luciferase luminescence; 100% = proteasome inhibitor MG132 effect | reporter increase, % at 5 µM | 220,000 tested, 1.2% active;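 active = activation above the mean of all tested compounds plus 3 SD, set per screening run, cut at about 8.8% in these data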;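 also: cells exposed to compound for 20 h before luminescence read; 0% = DMSO alone and 100% = MG132 at 30 µM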
Target sequence (P30291 whole entry K328M): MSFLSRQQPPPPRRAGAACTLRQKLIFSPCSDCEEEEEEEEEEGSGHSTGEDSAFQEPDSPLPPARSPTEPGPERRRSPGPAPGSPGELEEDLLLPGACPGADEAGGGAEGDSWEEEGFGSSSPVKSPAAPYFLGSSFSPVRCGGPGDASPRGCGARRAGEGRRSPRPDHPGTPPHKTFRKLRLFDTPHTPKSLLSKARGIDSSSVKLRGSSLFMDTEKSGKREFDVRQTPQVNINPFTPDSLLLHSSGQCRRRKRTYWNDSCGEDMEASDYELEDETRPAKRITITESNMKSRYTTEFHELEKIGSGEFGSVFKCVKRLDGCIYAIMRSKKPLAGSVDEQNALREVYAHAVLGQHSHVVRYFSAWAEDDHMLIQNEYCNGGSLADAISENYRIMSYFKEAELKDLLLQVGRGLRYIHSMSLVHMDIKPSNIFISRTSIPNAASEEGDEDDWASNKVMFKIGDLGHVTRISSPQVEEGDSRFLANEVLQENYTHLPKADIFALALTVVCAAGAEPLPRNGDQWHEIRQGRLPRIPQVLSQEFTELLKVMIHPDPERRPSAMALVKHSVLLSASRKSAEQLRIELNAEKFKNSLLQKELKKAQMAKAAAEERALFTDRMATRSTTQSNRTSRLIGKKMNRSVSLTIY
RBBP9 inh – human RBBP9 hydrolase inhibition; 220,000 tested, 0.2% active; recombinant RBBP9, FP-Rh probe fluorescence polarization; inhibition, % at 7.94 µM; O75884; AID 1515;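 active = inhibition above the campaign mean of all tested compounds plus 3 SD, cut at about 14% in these data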;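 also: plate controls were DMSO wells with RBBP9 for no effect and wells lacking RBBP9 protein for full effect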
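Test system: recombinant human RBBP9; Timing: 30 min then 45 min, 25 °C; Detection: fluorescence polarization; Control set: RBBP9 with DMSO as uninhibited control, no-protein wells as full inhibition; Compound dosing: one concentration, 7.94 µM nominal, 0.794% DMSO; Probe or stimulus: FP-Rh activity-based probe, 375 nM before mixing.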
14-3-3 Bad inh – disrupts binding of bovine 14-3-3 zeta to phospho-Bad peptide; P63103; TR-FRET 14-3-3zeta/Dy647-pBad peptide displacement, 1 h; inhibition, % at 21.7 µM; 220,000 tested, 0.71% active;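 active = inhibition above about 70%, limit read from the data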;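 also: 0% = full 14-3-3 plus peptide FRET controls and 100% = background without 14-3-3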
eIF4E-4G inh – blocks eIF4E binding to eIF4G | AID 782 | 220,000 tested, 0.37% active | inhibition, % at 21.7 µM | TR-FRET eIF4E-eIF4GI(517-606) binding, 2 h | P63073+Q04637;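 also: 0% = full FRET control wells and 100% = background wells lacking eIF4GI fragment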
* = called active by the depositor; x = no result shown; [ ] = dose if it differs, or a comment. Only some compounds are listed: those with a hit (about 2.8% of all), similar ones and a draw of the others.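 The calls were made as follows, unless noted: active = inhibition above about 30% (limit read from the data); inactive = the rest.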

SMILES	p47phox inh	Wee1 stabilizer	RBBP9 inh	14-3-3 Bad inh	eIF4E-4G inh
O=C(CN1C(=O)c2ccccc2S1(=O)=O)Nc1ccc(S(=O)(=O)N2CCCC2)cc1	-9.2	-0.1	5.8	6.0	-4.4
Cc1cc(C)c(C)c(C(=O)CSc2nnc(-c3ccc4[nH]c(C)c(C)c4c3)o2)c1C	-14.9	3.1	-9.4	72.9*	5.1
CCCC(=O)Nc1cc(=O)n(C)c(=O)n1C	60.1*	0.3	-3.2	11.8	2.6
Cc1c(C(=O)N2CCCCC2)nn(-c2ccc(Cl)cc2)c(=O)c1C#N	-7.2	-3.0	-8.0	16.5	42.5*
Cc1ccc(-n2c(C)cc(C(=O)OCC(=O)N(CC(C)C)C3CCS(=O)(=O)C3)c2C)cc1 (stereo unspecified)	-16.6	15.9*	-5.7	-2.7	0.4
COc1ccccc1N=c1scc(-c2ccc3c(c2)NC(=O)CO3)n1CC1CCCO1 (stereo unspecified)	0.3	5.2	-10.1	1.3	-2.4
O=C(NCc1cccnc1)Nc1ccc(F)cc1F	-8.0	-0.2	-7.7	87.4*	4.2
Nc1cccc2c1C(=O)N(Cc1cccc(Cl)c1)C2=O	2.8	11.2*	-9.5	-5.1	-0.2
O=C(Nc1ccccc1)n1cc(-c2ccccn2)c(N2CCOCC2)n1	0.7	-2.5	-1.6	-2.7	-2.1
CCC(=O)NC(c1ccc(OC)c(OC)c1)c1cc(Cl)c2cccnc2c1O (stereo unspecified)	40.2*	-3.5	1.1	-8.1	-0.1
CCCOC(=O)c1cc(-c2ccc(/C=C3/C(=O)N(C)C(=O)C(C#N)=C3C)o2)ccc1Cl	x	1.4	-0.3	x	x
O=C(Nc1ccc2[nH]ccc2c1)c1cccs1	-8.1	4.3	-3.8	-4.4	32.4*
O=C(CN1CCN(CCO)CC1)Nc1ccccc1	6.9	6.3	1.9	73.3*	3.4
COc1ccccc1-n1cnc2c(c1=O)c1nc3ccccc3nc1n2-c1ccc(C)c(C)c1	34.6*	-0.7	-5.4	40.6	5.6
CCOc1ccc(N2C(=O)c3cccnc3C2Nc2ccc(Cl)cc2)cc1 (stereo unspecified)	-21.6	-1.2	-2.9	15.2	-11.5
COc1ccc(/C=N/NC(=O)c2[nH]c3ccc(Br)cc3c2-c2ccccc2)c(C(=O)O)c1OC	1.8	-0.2	-9.5	3.7	-5.5
OCCN(Cc1ccccc1)Cc1cccc(Cl)c1Cl	-0.3	-1.3	-5.8	88.4*	3.7
CCN1CCN(C(=O)c2ccc(CN(c3ccccc3)S(=O)(=O)c3ccccc3)cc2)CC1	-10.8	0.8	-11.3	-11.5	1.3
Cc1cc(NC(=O)CSc2nc(C3CC3)nc3sc(C)c(C)c23)no1	-3.2	-1.5	4.3	-5.0	-3.0
O=[N+]([O-])c1ccc(C2Oc3ccccc3C3CC(c4ccccc4)=NN32)s1 (stereo unspecified)	-42.7	5.2	-30.3	-5.0	3.5
COc1ccc(CCCc2nnc(SCC(=O)Nc3ccccc3F)o2)cc1	-1.3	3.5	-7.4	-7.3	2.6
CC(C)[C@@H]1NC(=O)c2cc([N+](=O)[O-])cc(I)c2NCC[C@@H](C(N)=O)NC(=O)[C@H](CO)NC1=O	-6.4	-2.7	-5.6	2.5	8.6
COc1ccc(/C=C/CN2CCCC(C(=O)c3ccc(OC)c(F)c3)C2)cc1 (stereo unspecified)	-20.0	9.1*	1.9	6.7	1.2
CSc1nc(N)cc(=O)[nH]1	-8.8	0.4	-9.1	-6.8	-2.9
COc1cccc2c1c(NC(=O)Nc1ccc(F)cc1F)nn2C	-7.2	-1.8	-7.1	-0.3	-3.0
SMILES	p47phox inh	Wee1 stabilizer	RBBP9 inh	14-3-3 Bad inh	eIF4E-4G inh
O=C(c1ccc(Cl)cc1[N+](=O)[O-])N1CCN(c2ccccn2)CC1	1.4	9.3*	2.2	-6.7	-0.5
Cn1cc(CCNC(=O)CC2C(=O)NCCN2CC(c2ccccc2)c2ccccc2)cn1 (stereo unspecified)	7.0	-0.6	-1.2	0.5	-5.6
CCOc1ccc(Cn2c3ccc(OC)cc3c3nc4ccccc4nc32)cc1	43.5*	1.4	-5.7	61.0	12.4
Cc1ccccc1-n1c(C)cc(/C=N/Nc2ccc([N+](=O)[O-])cn2)c1C	0.5	-1.2	-0.1	9.7	-0.3
Cc1cc(C)c2c(N)c(C(=O)c3ccccc3)sc2n1	0.8	10.7*	-2.3	2.4	-5.7
O=C(COC(=O)CCc1ccc(S(=O)(=O)N2CCOCC2)cc1)NCc1ccccc1	-9.2	0.7	-5.7	-1.2	0.8
CCOC(=O)N1CCN(CC(=O)Nc2ccc(F)cc2F)CC1	-2.5	-2.9	-4.6	-2.6	-0.8
O=S(=O)(Nc1cccc(-c2cn3cccnc3n2)c1)c1ccc(Cl)cc1	-1.7	0.9	-2.6	9.2	13.4
CCC(C)C(=O)Nc1nnc(SCC(=O)Nc2ccc(F)cc2)s1 (stereo unspecified)	-1.1	0.1	-6.8	34.2	-2.0
Cc1ccc(-c2nnc(N(C)C(=O)C3CCCO3)s2)cn1 (stereo unspecified)	1.9	1.1	-2.7	75.1*	0.2
CCN(CC)CCOc1cc2c(nn1)Oc1ccccc1N2C	-7.0	0.7	2.8	82.9*	-1.4
O=C(/C=C/c1ccc2c(c1)OCCCO2)c1ccccc1O	-8.8	1.0	-6.5	8.1	5.6
O=C(Cn1c(=O)sc2ccccc21)Nc1ccc(O)cc1	-7.5	-0.6	-6.8	-3.1	1.4
CCN1CCN(C(=O)/C(C#N)=C/c2ccc(OC(F)F)cc2)CC1	4.6	-0.8	-6.7	8.8	-2.0
Cc1ccc(S(=O)(=O)Nc2c(C)n(C)n(-c3ccccc3)c2=O)cc1C(=O)NCc1ccccn1	-9.7	-2.4	-10.6	2.7	83.6*
NC1=NC(=O)C(CC(=O)NCc2ccccc2)S1 (stereo unspecified)	2.5	-0.8	-8.5	1.2	-2.1
CC(=O)c1ccc(NC(=O)/C(=C\c2cccs2)NC(=O)c2ccco2)cc1	-5.3	0.5	-11.8	87.8*	-3.3
Cc1ccc(/C=N/N2CCN(C3c4ccccc4-c4ccccc43)CC2)o1	-5.0	-3.0	2.0	-6.3	2.7
CCc1nnc(NC(=O)/C=C/c2cccs2)s1	-2.8	-2.0	-4.6	-2.8	-1.2
N#Cc1ncc(Cl)c2ccccc12	4.6	0.6	-3.3	-3.1	5.6

High-throughput results deposited in PubChem BioAssay by several laboratories.
